Source: article PMC3329872 (Bioorganic & medicinal chemistry letters, 2012)
Values joined by “and” are separate entries in the source; they are usually repeats but may differ in a detail not shown here. Equal values may be shown once. “Also recorded” adds a separate entry of the source. Read-outs that look alike come from different tables or passages of the source.

Tests used:
trypsin = target: T1, trypsin (Bos taurus, UniProt P00760); assay: Trypsin enzymatic inhibition assay; type: biochemical
T1 sequence (P00760 24-246): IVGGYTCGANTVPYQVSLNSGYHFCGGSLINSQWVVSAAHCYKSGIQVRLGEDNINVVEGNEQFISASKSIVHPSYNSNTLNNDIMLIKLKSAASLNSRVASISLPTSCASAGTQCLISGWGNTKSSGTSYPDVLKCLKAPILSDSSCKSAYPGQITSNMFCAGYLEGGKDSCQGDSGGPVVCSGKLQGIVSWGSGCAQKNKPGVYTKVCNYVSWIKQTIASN
Outline: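 Chromogenic substrate level was chosen from the Km determination. Rate of absorbance change at 405 nm was recorded immediately after enzyme addition. Velocities at various inhibitor concentrations were fitted to a 4-parameter logistic equation.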

U87 glioma cells = assay: Cell death assay: lactate dehydrogenase; type: cell-based; conditions: LDH assay, human U87 glioma cells; concentration and time given in the cell
Outline: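 U87 glioma cells plated at ten thousand per well and exposed to test compound for 24–48 h at 37°C, 5% CO2. Cell death read as cytosolic LDH released from dying cells, measured with a commercial LDH kit per the manufacturer's protocol.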

plasmin [1] = target: T2, plasmin (Homo sapiens, UniProt P00747); assay: Plasmin enzymatic inhibition assay; type: biochemical
T2 sequence (P00747 581-810 limits assumed, species assumed): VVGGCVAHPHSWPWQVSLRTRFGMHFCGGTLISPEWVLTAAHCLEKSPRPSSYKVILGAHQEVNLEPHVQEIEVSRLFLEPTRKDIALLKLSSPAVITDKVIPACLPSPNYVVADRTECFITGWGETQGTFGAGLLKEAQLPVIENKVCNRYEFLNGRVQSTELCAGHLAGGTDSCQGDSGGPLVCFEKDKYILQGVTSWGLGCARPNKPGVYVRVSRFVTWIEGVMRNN
T2 sequence (P00747 97-580 partner limits assumed, species assumed): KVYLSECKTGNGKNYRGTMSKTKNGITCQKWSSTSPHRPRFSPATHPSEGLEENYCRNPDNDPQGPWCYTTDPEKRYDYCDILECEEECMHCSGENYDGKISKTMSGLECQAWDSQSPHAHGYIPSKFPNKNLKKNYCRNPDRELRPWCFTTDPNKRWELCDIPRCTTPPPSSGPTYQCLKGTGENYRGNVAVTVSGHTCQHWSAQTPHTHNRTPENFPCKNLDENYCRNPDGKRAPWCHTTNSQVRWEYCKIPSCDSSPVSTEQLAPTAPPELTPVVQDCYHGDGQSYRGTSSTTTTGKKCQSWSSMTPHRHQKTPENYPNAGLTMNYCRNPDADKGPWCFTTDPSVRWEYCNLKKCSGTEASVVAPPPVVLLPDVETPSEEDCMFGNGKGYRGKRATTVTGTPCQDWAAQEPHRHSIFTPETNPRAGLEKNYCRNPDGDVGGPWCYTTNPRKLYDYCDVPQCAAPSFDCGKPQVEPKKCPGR

tPA = tPA (Homo sapiens, UniProt P00750); conditions: read-out: tPA IC50; cited from earlier work
Sequence of tPA (P00750 36-562, species assumed): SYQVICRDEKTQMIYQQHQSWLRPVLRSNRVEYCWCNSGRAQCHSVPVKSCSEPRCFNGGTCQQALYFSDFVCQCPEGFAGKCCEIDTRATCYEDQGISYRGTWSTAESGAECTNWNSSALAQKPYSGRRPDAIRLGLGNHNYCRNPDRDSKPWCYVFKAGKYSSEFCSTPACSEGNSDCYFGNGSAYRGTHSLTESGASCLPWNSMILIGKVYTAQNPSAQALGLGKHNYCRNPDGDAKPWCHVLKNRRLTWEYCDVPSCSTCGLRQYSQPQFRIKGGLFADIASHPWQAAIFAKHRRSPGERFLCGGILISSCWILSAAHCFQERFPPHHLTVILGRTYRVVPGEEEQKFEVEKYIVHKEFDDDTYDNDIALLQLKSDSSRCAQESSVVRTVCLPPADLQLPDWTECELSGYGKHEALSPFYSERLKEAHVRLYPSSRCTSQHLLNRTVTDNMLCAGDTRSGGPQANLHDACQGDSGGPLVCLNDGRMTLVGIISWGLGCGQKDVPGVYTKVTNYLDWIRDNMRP

plasmin [2] = target: T2, plasmin; conditions: read-out: plasmin IC50; cited from earlier work
[3] = system: human malignant glioma cells; conditions: cited from earlier work
[4] = read-out: Plasmin IC50, 22°C, pH 7.4, substrate tosyl-Gly-Pro-Lys-pNA

NC(N)=NC(=O)c1ncc(NCC(=O)O)nc1N [Compound 1-H]
IC50 (trypsin): > 250 µM | Cytoxicity (U87 glioma cells): Not cytotoxic

N=C(N)NC(=O)c1nc(Cl)c(NCC(=O)O)nc1N [Compound 1]
IC50 (trypsin): > 250 µM | Cytoxicity (U87 glioma cells): do not demonstrate glioma cytotoxicity; also recorded: Not cytotoxic

N=C(N)c1ncc(NCC(=O)O)nc1N [Compound 2-H]
IC50 (trypsin): > 250 µM | Cytoxicity (U87 glioma cells): Not cytotoxic

N=C(N)c1nc(Cl)c(NCC(=O)O)nc1N [Compound 2]
IC50 (trypsin): > 250 µM | Cytoxicity (U87 glioma cells): do not demonstrate glioma cytotoxicity; also recorded: Not cytotoxic | IC50 (plasmin [1]; [4]): > 250 µM

N/C(=N\O)c1nc(Cl)c(NCC(=O)OCc2ccccc2)nc1N [Compound 7]
IC50 (trypsin): > 250 µM | Cytoxicity (U87 glioma cells): Not cytotoxic

N/C(=N\O)c1ncc(NCC(=O)O)nc1N [Compound 8-H]
IC50 (trypsin): > 250 µM | Cytoxicity (U87 glioma cells): Not cytotoxic | IC50 (plasmin [1]): 230 µM

N/C(=N\O)c1nc(Cl)c(NCC(=O)O)nc1N [Compound 8]
IC50 (trypsin): > 250 µM | Cytoxicity (U87 glioma cells): Not cytotoxic

N=C(N)c1nc(Cl)c(NCC(=O)OCc2ccccc2)nc1N [Compound 11]
IC50 (trypsin): > 250 µM | Cytoxicity (U87 glioma cells): cytotoxic and 50% cytotoxic at 250μM by 72h

NC(=O)c1nc(Cl)c(NCC(=O)OCc2ccccc2)nc1N [Compound 12]
IC50 (trypsin): > 250 µM | Cytoxicity (U87 glioma cells): Not cytotoxic | IC50 (plasmin [1]; [4]): > 150 µM

NC(N)=NC(=O)c1nc(Cl)c(NCC(=O)OCc2ccccc2)nc1N [Compound 14]
IC50 (trypsin): > 250 µM | Cytoxicity (U87 glioma cells): cytotoxic and 50% cytotoxic at 100μM by 24h

N=C(N)NC(=O)c1nc(Cl)c(N)nc1N [amiloride, 3,5 diamino-6-chloro-N-(diaminomethylene) pyrazinecarboximide]
IC50 (tPA): > 1000 µM | IC50 (plasmin [2]): > 1000 µM | IC50 (trypsin): > 250 µM | Cytoxicity (U87 glioma cells): 50% cytotoxic at 250μM by 24h | concentration causing caspase-independent, non-apoptotic cell death [3]: ~ 200 μM
